Measurements collected from several papers.
Target: Cyclin-dependent kinase 9 (CDK9, Homo sapiens, UniProt P50750)

SMILES | read-out | method | tested at | remaining binding
O=C(Nc1c[nH]nc1C(=O)NC1CCNCC1)c1cc(F)cc(F)c1 | binding | competition with immobilised ligand | 1 µM | 72%
Cc1cnn2ncc(-c3ccnc(N(C)C)n3)c2c1 | binding |  | 1 µM | 91%
C[C@@H]1CN(c2ccc3ncc(-c4ccc5[nH]nc(C6CC6)c5c4)n3n2)C[C@H](C)O1 | binding | competition with immobilised ligand | 50 nM | 79%
O=C(c1ccc(Nc2ncc(Cl)c(-c3cc4ccccc4s3)n2)cc1)N1CCC(N2CCCC2)CC1 | binding | competition with immobilised ligand | 1 µM | 82%
Nc1cnc(N2CCc3cc(S(=O)(=O)Nc4c(F)cc(Cl)cc4F)cc(N4CCCC4=O)c32)nc1 | cell-free assay | competition with immobilised ligand | 1 µM | 100%
COc1cnc(Nc2cccc(S(N)(=O)=O)c2)nc1N1CCN(c2ccccc2)C(=O)C1 | binding | competition with immobilised ligand | 1 µM | 100%
CN(c1nccc(-c2cnn3ncccc23)n1)C1CC1 | binding |  | 1 µM | 100%
CCOCCn1cc(C(=O)Nc2ccc(-n3nc(-c4cccnc4)cc3C(F)(F)F)cn2)ccc1=O | cell-free assay | competition with immobilised ligand | 1 µM | 97%
C=CC(=O)N1CCC(C(=O)NCC(=O)N2CCN(c3nc(-c4cnc(N)nc4C(F)F)nc(N4CCOCC4)n3)CC2)CC1 | binding | competition with immobilised ligand | 1 µM | 98%
c1cnn2ncc(-c3ccnc(N4CCC45COC5)n3)c2c1 | binding |  | 1 µM | 93%
CS(=O)(=O)N1CCCC(NC(=O)[C@H](CCC2CCCCC2)NC(=O)c2ccc(CNc3ncnc4c3nnn4-c3ccccc3)cc2)C1 (stereo partly shown) | cell-free assay | competition with immobilised ligand | 0.1 µM | 87%
C[C@@H](c1ccc(-n2cnc3c(N)ncnc32)cc1)N1CCc2nn(C)c(Cc3ccccc3)c2C1=O | binding | competition with immobilised ligand | 0.1 µM | 85%
COc1ccc2c(c1)O[C@@H](c1ccc(OC)c(OC)c1)C[C@H]2NC(=O)C1(c2ccc3c(c2)OC(F)(F)O3)CC1 | cell-free assay | competition with immobilised ligand | 1 µM | 89%
O=C(c1ccc(Nc2nccc(-c3cc4ccccc4s3)n2)cc1)N1CCC(N2CCCC2)CC1 | binding | competition with immobilised ligand | 1 µM | 85%
C[C@@H]1CCN(c2nccc(-c3cnn4ncccc34)n2)C1 | binding |  | 1 µM | 87%
NS(=O)(=O)c1cc(NC(=O)C2(c3ccccc3Cl)CC2)ccc1Oc1cccc(Cl)c1 | cell-free assay | competition with immobilised ligand | 1 µM | 78%
